# In ChEMBL document CHEMBL1129795, “2-Azetidinone cholesterol absorption inhibitors: structure-activity relationships on the heterocyclic nucleus” (1996):
# Columns and labels:
# [1] = tested on: Cricetinae gen. sp.; experiment: In vivo for cholesterol absorption inhibitory activity using 7-day cholesterol-fed hamster model (expressed as percent change in cholesteryl esters at 50 mg/kg/day); assay type: functional, Cricetulus griseus
# Outline: (§1)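 Hamsters were fed a high-cholesterol diet for 7 days and gavaged once daily with compound in 0.2 mL corn oil. On the last day, animals were sacrificed and hepatic and serum lipids were determined. Results are given as percent change in hepatic cholesteryl ester or serum cholesterol concentration versus diet-fed controls gavaged with corn oil without drug.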
# [2] = tested on: Cricetinae gen. sp.; experiment: In vivo cholesterol absorption inhibitory activity using 7-day cholesterol-fed hamster model (expressed as percent change in serum cholesterol at 50 mg/kg/day); assay type: functional, Cricetulus griseus; outline: as §1
Compound,Change [1] [%],Change [2] [%]
COc1ccc(N2C(=O)C(CCCc3ccccc3)C23c2ccc(OC)cc2-c2cc(OC)ccc23)cc1 (stereo not drawn),-22,-22
COc1ccc([C@@H]2[C@@H](CCc3ccccc3)C(=O)N2c2ccc(OC)cc2)cc1,0,0
COc1ccc([C@H]2N(c3ccc(OC)cc3)C(=O)[C@@]2(Cc2ccccc2)c2ccccc2)cc1,16,16
COc1ccc(N2C(=O)[C@H](CCCc3ccccc3)[C@H]2c2ccc(S(C)(=O)=O)cc2)cc1,-75,-26
COc1ccc(N2C(=O)[C@H](CCCc3ccccc3)[C@H]2c2ccc(SC)cc2)cc1,0,0
COc1ccc(N2C(=O)[C@H](CCCc3ccccc3)[C@H]2c2ccc(NC(C)=O)cc2)cc1,-26,-4
CCOc1ccc(N2C(=O)[C@H](CCCc3ccccc3)[C@H]2c2ccc(OC)cc2)cc1,-96,-57
CCCCOc1ccc([C@@H]2[C@H](CCCc3ccccc3)C(=O)N2c2ccc(OC)cc2)cc1,-70,-15
COc1ccc([C@@H]2[C@@H](CCCc3ccccc3)C(=O)N2c2cccc(OC)c2)cc1,-91,-38
COc1ccc([C@@H]2[C@@H](CCCCCCc3ccccc3)C(=O)N2c2ccc(OC)cc2)cc1,-17,-19
COc1ccc(C(=O)N2C(=O)[C@H](CCCc3ccccc3)[C@H]2c2ccc(OC)cc2)cc1,0,-25
O=C1[C@H](CCCc2ccccc2)[C@@H](c2ccc(O)cc2)N1c1ccc(O)cc1,-90,-35
COc1ccc([C@@H]2[C@@H](CCCc3ccccc3)C(=O)N2c2ccc(Oc3ccccc3)cc2)cc1,-49,-28
COc1ccc([C@@H]2[C@@H](CCCCc3ccccc3)C(=O)N2c2ccc(OC)cc2)cc1,-23,-8
COc1ccc([C@H]2N(c3ccc(OC)cc3)C(=O)[C@@]2(C)CCCc2ccccc2)cc1,-56,0
COc1ccc([C@@H]2[C@@H](CCCc3ccccc3)C(=O)N2c2ccc(OC)cc2)cc1 [SCH-48461],-77.5,-29
COc1ccc([C@@H]2[C@@H](CCCc3ccccc3)C(=O)N2c2ccc(C#N)cc2)cc1,-74,-35
COc1ccc(N2C(=O)[C@H](CCCc3ccccc3)[C@H]2c2ccc(N(C)C)cc2)cc1,-60,-29
COc1ccc(N2C(=O)[C@H](CCCc3ccccc3)[C@H]2c2ccc(OC)cc2OC)cc1,-78,-26
CC[C@]1(CCCc2ccccc2)C(=O)N(c2ccc(OC)cc2)[C@@H]1c1ccc(OC)cc1,0,0
COc1ccc([C@@H]2[C@@H](CCCc3ccccc3)C(=O)N2c2ccc(Cl)cc2)cc1,-93,-44
COc1ccc([C@@H]2[C@@H](CCCc3ccccc3)C(=O)N2C)cc1,0,0
COc1ccc([C@H]2N(c3ccc(OC)cc3)C(=O)[C@]2(Cc2ccccc2)c2ccccc2)cc1,-15,23

Compound,Change [1] [%],Change [2] [%]
COc1ccc(N2C(=O)[C@H](CCCc3ccccc3)[C@H]2c2ccc(Oc3ccccc3)cc2)cc1,-77,-37
COc1ccc([C@@H]2[C@@H](CCCc3ccccc3)C(=O)N2Cc2ccccc2)cc1,16,0
COc1ccc([C@@H]2[C@@H](CCCc3ccccc3)C(=O)N2c2ccc(F)cc2)cc1,-95,-38
COc1ccc([C@@H]2[C@@H](CCCC3CCCCC3)C(=O)N2c2ccc(OC)cc2)cc1,-47,-23
CC[C@@]1(c2ccccc2)C(=O)N(c2ccc(OC)cc2)[C@@H]1c1ccc(OC)cc1,-28,0
CC[C@@]1(CCCc2ccccc2)C(=O)N(c2ccc(OC)cc2)[C@@H]1c1ccc(OC)cc1,0,0
COc1ccc([C@H]2N(c3ccccc3)C(=O)[C@@]2(F)CCCc2ccccc2)cc1,-94,-30
COc1ccc(N2C(=O)[C@H](CCCc3ccccc3)[C@H]2c2ccc(F)cc2)cc1,12,0
CC[C@]1(CCCc2ccccc2)C(=O)N(c2ccc(OC)cc2)[C@@H]1c1ccccc1,-29,-12
COc1ccc([C@@H]2[C@@H](CCCc3ccccc3)C(=O)N2C(C)C)cc1,-30,-16
COc1ccc(N2C(=O)[C@H](CCCc3ccccc3)[C@H]2c2ccc([S+](C)[O-])cc2)cc1 (stereo partly drawn),-32,-17
COc1ccc([C@H]2N(c3ccc(OC)cc3)C(=O)[C@]2(C)CCCc2ccccc2)cc1,21,0
COc1ccc([C@@H]2[C@@H](CCCc3ccccc3)C(=O)N2c2ccc([S+](C)[O-])cc2)cc1 (stereo partly drawn),0,-11
COc1ccc([C@@H]2[C@H](CCCc3ccccc3)C(=O)N2c2ccc(OC)cc2)cc1,-95,-45
COc1ccc([C@@H]2[C@H](C)C(=O)N2c2ccc(OC)cc2)cc1,0,0
COCc1ccc([C@@H]2[C@@H](CCCc3ccccc3)C(=O)N2c2ccc(OC)cc2)cc1,-56,-27
COc1ccc(N2C(=O)[C@@H](CCCc3ccccc3)[C@H]2c2ccc(OC(C)C)cc2)cc1,-78,-28
COc1ccc([C@@H]2[C@@H](CCCc3ccccc3)C(=O)N2C23C[C@H]4C[C@@H](C2)C[C@@H](C3)C4)cc1,0,0
COc1ccc(N2C(=O)[C@@H](CCCc3ccccc3)[C@H]2c2ccc(OC)c(OC)c2)cc1,0,0
CC[C@@]1(CCCc2ccccc2)C(=O)N(c2ccc(OC)cc2)[C@@H]1c1ccccc1,0,0
COc1ccc([C@@H]2[C@@H](CCCc3ccccc3)C(=O)N2c2cc(F)cc(F)c2)cc1,-93,-52
COc1ccc(N2C(=O)C(CCCc3ccccc3)C2(c2ccc(OC)cc2)c2ccc(OC)cc2)cc1 (stereo not drawn),0,-9
CCCCOc1ccc([C@@H]2[C@@H](CCCc3ccccc3)C(=O)N2c2ccc(OC)cc2)cc1,-64,-34

Compound,Change [1] [%],Change [2] [%]
COc1ccc(N2C(=O)[C@H](CCCc3ccccc3)[C@H]2c2ccc3c(c2)OCO3)cc1,-19,0
COc1ccc([C@H]2N(c3ccc(OC)cc3)C(=O)C2(c2ccccc2)c2ccccc2)cc1,0,0
COc1ccc([C@@H]2[C@@H](CCCc3ccccc3)C(=O)N2c2ccc(C)c(C)c2)cc1,-39,-21
COc1ccc(N2C(=O)[C@H](CCCc3ccccc3)[C@H]2c2ccc(OCc3ccccc3)cc2)cc1,-48,-15
COc1ccc([C@@H]2[C@@H](CCCc3ccccc3)C(=O)N2c2cccc(N)c2)cc1,-54,-25
COc1ccc([C@H]2NC(=O)[C@@H]2CCCc2ccccc2)cc1,0,0
COc1ccc([C@@H]2[C@@H](CCCc3ccccc3)C(=O)N2c2ccc3c(c2)OCO3)cc1,-52,-19
COc1ccc(N2C(=O)[C@H](CCCc3ccccc3)[C@H]2c2ccc(OC(C)(C)C)cc2)cc1,-80,-26
COc1ccc(N2C(=O)[C@H](CCCc3ccccc3)[C@H]2c2ccccc2OC)cc1,0,0
COc1ccc([C@@H]2[C@@H](CCCc3ccccc3)C(=O)N2c2ccc(C)cc2)cc1,-90,-38
COc1ccc([C@@H]2[C@@H](CCCc3ccccc3)C(=O)N2c2ccc(OC(F)(F)F)cc2)cc1,-85,-34
COc1ccc([C@@H]2[C@H](CCCCCCc3ccccc3)C(=O)N2c2ccc(OC)cc2)cc1,0,-29
COc1ccc([C@@H]2[C@@H](CCCc3ccccc3)C(=O)N2C(=O)c2ccccc2)cc1,16,0
C=CCOc1ccc(N2C(=O)[C@H](CCCc3ccccc3)[C@H]2c2ccc(OC)cc2)cc1,-90,-44
COc1ccc([C@@H]2[C@@H](CCCc3ccccc3)C(=O)N2c2ccc(S(C)(=O)=O)cc2)cc1,-39,0
COc1ccc([C@@H]2[C@@H](CCCc3ccccc3)C(=O)N2c2ccc(C(C)=O)cc2)cc1,-90,-40
COc1ccc(CN2C(=O)[C@H](CCCc3ccccc3)[C@H]2c2ccc(OC)cc2)cc1,-26,0
CCCOc1ccc([C@@H]2[C@@H](CCCc3ccccc3)C(=O)N2c2ccc(OC)cc2)cc1,-95,-40
COc1ccc([C@@H]2[C@@H](CCCc3ccccc3)C(=O)N2c2ccc(SC)cc2)cc1,-70,-26
COc1ccc([C@@H]2[C@H](CCCCc3ccccc3)C(=O)N2c2ccc(OC)cc2)cc1,-72,-28
COc1ccc(N2C(=O)C(CCCc3ccccc3)[C@]2(c2ccc(OC)cc2)C(F)(F)F)cc1 (stereo partly drawn),-11,0
COc1ccc([C@@H]2[C@@H](CCCc3ccccc3)C(=O)N2c2ccccc2)cc1,-95,-49
COc1ccc([C@H]2N(c3ccccc3)C(=O)[C@]2(F)CCCc2ccccc2)cc1,-17,-10
